Source: PubChem BioAssay (several laboratories)
Hits are enriched below; roughly 2.3% of the tested compounds scored in any of these assays.
bCat nuc transl – modulators of beta-catenin nuclear translocation, primary screen, imaging, HeLa cells, immunofluorescence, high-content; nuclear translocation activity, % at 5 µM; 190,000 tested, 0.3% active;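 active = nuclear translocation activity above 50% at 5 µM, with a well cell count of 50 or more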;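 also: per-cell ratio of nuclear to cytoplasmic median beta-catenin stain intensity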
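System: Human HeLa cells, endogenous beta-catenin | Compound dosing: 5 µM primary, 0.02–20 µM confirmation | Timing: 24 h compound exposure at 37°C, 5% CO2 | Measured by: Fluorescence imaging of beta-catenin antibody stain plus DAPI | Read-out basis: % activation of per-cell nuclear versus cytoplasmic median beta-catenin signal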
Autophagy HCS – autophagy modulators in MEF cells, primary screen, imaging, high-content, MEF GFP-LC3; MEF GFP-LC3 puncta imaging; test concentration mostly 10 µM; calls only at 10 µM (by protocol); 190,000 tested, 0.98% active; AID 463193, 2010;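 active = percentage of spot-positive cells more than 3 SD above its plate mean, without a fluorescence outlier flag or 80% toxicity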
MT stabilize HCS – microtubule stabilizers in HeLa cells, primary screen, imaging, high-content imaging; HeLa tubulin immunostaining HCS, 24 h; share of cells brighter than vehicle mean+2SD; % tubulin-high responders, % at 10 µM; 200,000 tested, 0.83% active;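 active = plate Z-score above 3 for both tubulin-high and condensed-nucleus cell shares, with cell loss under 80%, at 10 µM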;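 also: anti alpha tubulin signal scored within the nucleus-defined area of each cell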
Dynein transport – inhibitors of GR-EGFP nuclear translocation, primary screen, dynein cargo transport inhibitor project, imaging, high-content, 3617.4 mouse cells; test concentration mostly 20 µM; stimulated with dexamethasone, 1 µM; stronger effect = lower value; AID 1381, 2008; z-score, hits read low; 220,000 tested, 0.47% active;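 active = plate z-score of nuclear minus cytoplasmic receptor signal below a set negative limit, without overly bright fluorescence or cell loss, cut at about -3.5 in these data, passing the limit was not always enough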;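 also: z-score of nuclear minus cytoplasmic ring GR-EGFP intensity difference per well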
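Also added: dexamethasone, 1.0 µM final. Medium: tet-free, stripped-serum medium. Detection: fixed, Hoechst-stained cells imaged at 10x for EGFP. Read-out: nuclear-to-cytoplasmic GR-EGFP distribution per well. Times: induction 48 h, compound 1 h, agonist 30 min.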
Insulin prom up – insulin promoter activators in MIN6 cells, imaging, high-content screening, mouse beta cells; MIN6 insulin promoter-GFP reporter; stronger effect = higher value; z-score at 5 µM; 190,000 tested, 0.3% active; AID 1625, 2009;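 active = z-score above 3 at 5 µM with at least 500 cells counted in the well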
Of the large screens only hits and unclear results are named; the others gave an inactive call.

O=C(/C=C/c1ccccc1)NC1CC2CCCC(C1)N2Cc1ccccc1 (centres undefined)	none (no result: Autophagy HCS, MT stabilize HCS)
COc1ccc(NS(=O)(=O)c2cc(NC(=O)c3cccc(OCc4c(C)noc4C)c3)ccc2OC)cc1	bCat nuc transl 63.2, MT stabilize HCS 13.3
O=C(NCCN1CCCC1)C1(S(=O)(=O)c2ccc(Cl)cc2)CC1	Insulin prom up 3.1
Cn1cc(C(=O)C(=O)N2CCCc3ccccc32)c2ccccc21	MT stabilize HCS 12.4 (no result: Insulin prom up)
O=C1c2ccccc2-c2c1cccc2C(=O)N1CCN(C(=O)c2ccco2)CC1	none
O=c1[nH]cnc2sc3c(c12)CCC3	none (no result: Autophagy HCS, MT stabilize HCS)
CN(C)c1ccc(/C=C/C(O)=C2/C(=O)N(C)C3(C)CC2c2ccccc2O3)cc1 (centres undefined)	none (no result: Insulin prom up)
N#Cc1cnc(N)c(Br)c1	none
CCOC(=O)c1oc2ccc(S(=O)(=O)n3nc(-c4ccc(OC)cc4)cc3N)cc2c1C	MT stabilize HCS 13 (no result: Insulin prom up)
COC(=O)c1ccc(Cl)c(NS(=O)(=O)c2ccc3c(c2)OCCO3)c1	MT stabilize HCS 39 (no result: bCat nuc transl, Insulin prom up)
CCN(CC)CCNC(=O)c1cc2c(-c3ccc(Cl)cc3)nn(C)c2s1	Autophagy HCS active (no result: bCat nuc transl)
O=C(Cn1ncn2c(cc3ccccc32)c1=O)NCc1ccco1	Insulin prom up 3.8
O=C(c1ccccc1)c1cc([N+](=O)[O-])ccc1N1CCCC1	none
CCOC(=O)c1ccc(NC(=O)CSC(=S)N2CCOCC2)cc1	Autophagy HCS active
CC(=O)Nc1ccc(Nc2c3c4c(cccc4n(C)c2=O)C(=O)c2ccccc2-3)cc1	none
Cc1cc(=O)oc(C)c1C(=O)NC1CCCCCCC1	none
COC(=O)c1[nH]c2cccc(Cl)c2c1NC(=O)CN(C)C1CCCCC1	Insulin prom up 3.5
O=C(c1sccc1Cl)N1CCN(Cc2ccc3c(c2)OCO3)CC1	none (no result: Autophagy HCS, MT stabilize HCS)
COc1cccc(NC(=O)Cn2c(=O)n(-c3ccccc3)c(=O)c3sccc32)c1	none
CNC(=O)CN(c1cc(OCCOC)c(Cl)cc1Cl)S(=O)(=O)c1ccc(OC)cc1	MT stabilize HCS 15.8
CCC(C)(C(=O)NC1CCCC1)N(C(=O)CNC(C)=O)c1ccccc1 (centres undefined)	Insulin prom up 3.5
COc1ccc(CNC(=O)C/C(C)=N/NC(=O)COc2ccc(C)cc2Br)cc1	bCat nuc transl 145.9
CC(C)CC(=O)Nc1ccc2c(c1)OCO2	Autophagy HCS active
COc1ccc(NS(=O)(=O)c2cc(OC)ccc2NC(=O)c2cc(C)oc2C)cc1	MT stabilize HCS 38 (no result: Insulin prom up)
Cc1ccc(/C=N/NC(=O)c2cc(C3CC3)nc3ccccc23)o1	MT stabilize HCS 23, Insulin prom up inconclusive
CN(C)/C=C/C(=O)c1cccc([N+](=O)[O-])c1	Autophagy HCS active
N#C/C(=C\c1cn(CCOc2ccccc2F)c2ccccc12)C(=O)NCc1cccs1	Autophagy HCS active
Cc1cc(C(=O)N2CCN(c3ccccc3)CC2)c(C)o1	none
CCOC(=O)c1cnc(COc2ccc(OC)cc2)[nH]c1=O	none (no result: Autophagy HCS, MT stabilize HCS, Insulin prom up)
O=C(CSc1ccc2nnc(-c3ccncc3)n2n1)Nc1nccs1	none
CCCCn1c(=N)n(CC(=O)c2ccc([N+](=O)[O-])cc2)c2ccccc21	Autophagy HCS active
CC1Cc2ccccc2N1C(=O)CNCCCN(C)C (centres undefined)	none
CCCn1c(C)cc(C(=O)COc2ccc(-c3nnco3)cc2)c1C	none
CNC(=O)CSCc1c(F)cccc1Cl	none (no result: Insulin prom up)
CCOC(=O)c1c(C)[nH]c(C(=O)OCC(=O)Nc2cc(Cl)ccc2OC)c1C	none
Cc1cc(N2CCN(c3nc(N4CCOCC4)nc4ccccc34)CC2)c2ccccc2n1	Autophagy HCS active (no result: bCat nuc transl, Insulin prom up)
O=C1OCC2=C1C(c1ccc(F)cc1)c1cc3c(cc1N2)OCO3 (centres undefined)	bCat nuc transl 74.3
Cc1ccc(NC(=O)COC(=O)CSC(=S)N2CCOCC2)cc1	none
CC(=O)C(/C=N/c1ncc(C(F)(F)F)cc1Cl)=C(\C)O	none
C/C=C/C(=O)Nc1cccc(C2=NOC3(C2)C[C@@H](C(N)=O)N(C(=O)/C(C)=C/C)C3)c1 (some centres undefined)	none (no result: Autophagy HCS, MT stabilize HCS)
O=C(/C=C/c1ccccc1)Nc1ccc(Br)cn1	none
Cc1cc(C(=O)N2CCN(c3cccc(Cl)c3)CC2)c(C)o1	MT stabilize HCS 60 (no result: bCat nuc transl)
CCCc1cc(C(=O)N/N=C/c2ccc(C)o2)c2ccccc2n1	MT stabilize HCS 44
Cc1cc(N2CCOCC2)ccc1/C=C1\SC(=O)N(C(C)C)C1=O	none
COC(=O)CC/C(O)=C1\C(=O)CC(C)(C)CC1=Nc1ccccc1OC	MT stabilize HCS 16.7 (no result: Insulin prom up)
CCOC(=O)N1C(=O)C2(CCCCC2)N(c2ccccc2Cl)C1=S	none
COc1cc(/C=N/Nc2nc(C)nc3c2cnn3-c2ccccc2)ccc1O	bCat nuc transl 63, MT stabilize HCS 16
Cc1cc(S(N)(=O)=O)c(N)c(S(N)(=O)=O)c1	none (no result: Autophagy HCS, MT stabilize HCS)
Cc1cc(C)n(-c2ccc(C(=O)OCC(=O)NCc3ccc(Cl)cc3)cc2)n1	none
Cc1c2ccccc2nc2c(F)c(NCCO)c(F)c(F)c12	none
c1ccc2c(NCCCN3CCOCC3)c3ccccc3nc2c1	Autophagy HCS active, MT stabilize HCS 33.8
Cc1ccc(C)c(C2=CSC3=NCCN23)c1	none (no result: Autophagy HCS)
COCCOC(=O)c1[nH]c2c(c1C)C(=O)CC(c1ccccc1)C2 (centres undefined)	bCat nuc transl 95.2, Autophagy HCS active, MT stabilize HCS 25.1
CCCCC(=O)c1ccc(O)cc1O	Autophagy HCS active (no result: bCat nuc transl, Insulin prom up)
CCN(CC)c1ccc2cc(-c3nnc(-c4ccncc4)o3)c(=O)oc2c1	Autophagy HCS active, Insulin prom up 4.43 (no result: bCat nuc transl)
CCOC(=O)C1C(C(=O)NN)C1C(=O)Nc1ccccc1 (centres undefined)	none
Cc1ccc(C(=O)N2CCN(c3cccc(Cl)c3)CC2)cc1C	MT stabilize HCS 24
COc1ccc(/C=N/N=C2/CC(C)(C)Cc3n[nH]c(=O)cc32)cc1	none
Cc1cc(-c2nc(C)c(-c3nnc(SCC(=O)Nc4ccc(Cl)cc4)n3C)s2)no1	none (no result: Autophagy HCS, MT stabilize HCS)
O=C(O)CNS(=O)(=O)c1c(Cl)cccc1Cl	none (no result: Autophagy HCS, MT stabilize HCS)
Nc1c(C(=O)NC2CCCC2)sc2nc(-c3cccs3)ccc12	Insulin prom up 3.9 (no result: bCat nuc transl)
COc1ccc(NC(=O)CSC2=C(C#N)C(c3ccco3)C3=C(CCCC3=O)N2)c(OC)c1 (centres undefined)	none (no result: bCat nuc transl)
CN(C)c1oc(-c2ccccc2Cl)nc1C#N	none
